Consider 2 compounds from article PMC4289021 (Nature, 2014).

The structures appear in SMILES notation. Substitutions are numbered along the chain they refer to.

One experiment deals with RNF146 WWE domain. The conditions noted are these: cited from earlier work.
The target in experiment [1] is T1, RNF146(RING-WWE) (residues 30–183) (Mus musculus, UniProt Q9CZW6).
T1 sequence (Q9CZW6 32-185): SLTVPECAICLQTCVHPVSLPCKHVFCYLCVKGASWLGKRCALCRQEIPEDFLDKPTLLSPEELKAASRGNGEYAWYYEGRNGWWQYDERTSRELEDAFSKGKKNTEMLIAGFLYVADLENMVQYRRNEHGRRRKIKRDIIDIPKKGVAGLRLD
The experiment is described as follows: ITC, iso-ADPr binding to WT RNF146. For orientation: In ITC the heat of successive injections is recorded.

In a further experiment the target is T2, K61A RNF146(RING-WWE) (Mus musculus, UniProt Q9CZW6, K63A).
T2 sequence (Q9CZW6 32-185 K63A): T1 sequence (Q9CZW6 32-185) with K32A
As to the kind of experiment: ITC, iso-ADPr binding to K61A RNF146. Particulars: 25 °C, K61A mutant. In outline:
(§1)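 Calorimetry at 25 °C on untagged mouse RNF146(RING-WWE), wild type or site-directed mutants. Protein and iso-ADPr were exchanged by Superdex 75 SEC into 20 mM HEPES pH 7.5, 150 mM NaCl, 1 mM DTT. Cell held ~15–20 μM protein. Ligand ~500 μM in the same buffer. Both were degassed. Injections of 5 μL every 5 min, 25–40 total. Kd came from a one-site model fit.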

A further experiment has as its target T3, K61D RNF146(RING-WWE) (Mus musculus, UniProt Q9CZW6, K63D).
T3 sequence (Q9CZW6 32-185 K63D): T1 sequence (Q9CZW6 32-185) with K32D
The experiment is described as follows: ITC, iso-ADPr binding to K61D RNF146. The conditions noted are these: 25 °C, K61D mutant. In outline:
as §1

The subject of experiment [2] is full-length RNF146 or RNF146(RING-WWE). As to the kind of experiment: E2~Ub/lysine reactivity assay with UbcH5. The experiment is classed as biochemical, human. The procedure, abridged: (§2)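 Mouse RNF146(RING-WWE) (residues 30–183), made from a GST-tagged construct with TEV cleavage, or His6-T7-tagged full-length RNF146. UbcH5~Ub was charged by wheat E1 (1.5 μM) with 100 μM E2, 200 μM K0 Ub, 2.5 mM MgCl2 and 2 mM ATP in PBS at 37 °C for 30 min, then SEC-purified. Final: 25 μM E2, 4 or 8 μM E3, ± iso-ADPr. Started with 40 mM L-lysine at 35 °C; sampled 1–15 min; non-reducing SDS-PAGE, Coomassie/Oriole stain.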

The test system of another experiment is RNF146(RING-WWE) K61D. The experiment is described as follows: E2~Ub/lysine reactivity assay, K61D mutant. The format is biochemical, mouse. The conditions noted are these: 8 μM E3, 25 μM iso-ADPr. In outline: as §2
A further experiment deals with RNF146 WWE domain alone. Particulars: previously published; cited from earlier work.

Take `Nc1ncnc2c1ncn2[C@@H]1O[C@H](COP(=O)(O)OP(=O)(O)OC[C@H]2OC(O)[C@H](O)[C@@H]2O)[C@@H](O)[C@H]1O` (stereo partly drawn) [ADPr, ADP-ribose]: the “binding to WWE domain” value in the experiment on RNF146 WWE domain is recorded as “does not bind”.
As to `Nc1ncnc2c1ncn2[C@@H]1O[C@H](COP(=O)(O)O)[C@@H](O)[C@H]1O[C@@H]1O[C@H](COP(=O)(O)O)[C@@H](O)[C@H]1O` [iso-ADPr], the Kd – broadly, the free concentration of one partner at which half of the binding sites on the other are occupied at equilibrium, for simple one-to-one binding – in experiment [1] (ITC, 25 °C, one-site model) was 39 nM; at K61A RNF146(RING-WWE), 214 nM; on K61D RNF146(RING-WWE), 457 nM; on RNF146 WWE domain alone it was 372 nM. Moreover, the “binding to RNF146(RING-WWE) relative to the WWE domain alone” value in experiment [1] (ratio of Kd 39 nM vs 372 nM) was “ten times tighter”. In addition, the “iso-ADPr concentration up to which the rate of E2~Ub/lysine reactivity increases” value in experiment [2] (3 min after lysine addition, 1.2 equiv.) was 5 µM. Moreover, the “activation of Ub transfer from UbcH5~Ub to lysine” value in experiment [2] (ligand added to full-length RNF146 or RING-WWE fragment, not RING-only construct) was “robust activation”. In addition, the “activation of E2~Ub/lysine reactivity” value in the experiment with RNF146(RING-WWE) K61D was “not activated”.
